Source: ChEMBL document CHEMBL4266019, “Discovery and Structure-Activity-Relationship Study of N-Alkyl-5-hydroxypyrimidinone Carboxamides as Novel Antitubercular Agents Targeting Decaprenylphosphoryl-β-d-ribose 2'-Oxidase” (J Med Chem, 2018)
pIC50: −log10 of the molar value. In brackets after ≈: the same amount, converted by molar mass. Activity calls are given as the source filed them. The rule behind the calls is not given here.

Assays:
HepG2 [1] = assay: Cytotoxicity against human HepG2 cells in presence of galactose; format: cell-based
Procedure, shortened: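 HepG2 cells tested in DMEM/10% FBS containing galactose.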

HepG2 [2] = assay: Cytotoxicity against human HepG2 cells in presence of glucose; format: cell-based
Procedure, shortened: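 HepG2 cells tested in DMEM/10% FBS supplemented with glucose.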

[3] = tested on: Mycobacterium tuberculosis; assay: Bactericidal activity against Mycobacterium tuberculosis H37Rv under aerobic condition after 7 days; format: functional, organism-based
Procedure, shortened: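 Log-phase H37Rv (OD650 0.2) diluted 1000-fold in 7H9/ADC and exposed to 1×, 5×, 10×, 20× and 50× MIC in duplicate. Sampled at days 1, 2, 4 and 7; CFU counted on 7H11/OADC plates.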

[4] = tested on: Mycobacterium tuberculosis; assay: Antitubercular activity against Mycobacterium tuberculosis H37Rv assessed as induction of DNA damage by precA-LUX/pradA-LUX reporter-gene assay; format: functional, organism-based
Procedure, shortened: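 DNA-damage read-out: induction of the recA and radA promoters measured as luminescence in H37Rv precA-LUX and pradA-LUX reporter strains.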

[5] = tested on: Mycobacterium tuberculosis; assay: Bactericidal activity against Mycobacterium tuberculosis H37Rv under anaerobic condition at 1 to 50 fold MIC after 7 days; format: functional, organism-based
Procedure, shortened: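 Anaerobic H37Rv from the self-generated oxygen-depletion (Wayne) model exposed to 1×, 5×, 10×, 20× and 50× MIC in an anaerobic chamber for 7 days. CFU counted on 7H11/OADC plates.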

[6] = biological target: T1, Decaprenylphosphoryl-beta-D-ribose oxidase (Mycobacterium tuberculosis (strain ATCC 25618 / H37Rv)) (UniProt P9WJF1); assay: Inhibition of DprE1 in Mycobacterium tuberculosis H37Rv assessed as bacterial growth inhibition after 4 weeks
T1 sequence (whole entry): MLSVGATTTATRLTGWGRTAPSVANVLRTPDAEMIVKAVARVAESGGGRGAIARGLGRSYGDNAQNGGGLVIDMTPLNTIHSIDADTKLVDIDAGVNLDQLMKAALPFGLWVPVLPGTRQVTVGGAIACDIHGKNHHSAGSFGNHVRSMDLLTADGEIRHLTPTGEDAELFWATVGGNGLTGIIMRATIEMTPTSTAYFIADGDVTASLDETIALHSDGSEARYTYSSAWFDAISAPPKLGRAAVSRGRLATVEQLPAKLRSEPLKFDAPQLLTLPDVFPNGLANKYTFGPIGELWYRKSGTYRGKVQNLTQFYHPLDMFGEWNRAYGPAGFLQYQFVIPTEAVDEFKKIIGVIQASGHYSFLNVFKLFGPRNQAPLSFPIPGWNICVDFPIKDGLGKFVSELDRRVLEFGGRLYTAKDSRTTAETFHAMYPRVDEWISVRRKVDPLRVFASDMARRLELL

[7] = tested on: Mycobacterium tuberculosis; assay: Antitubercular activity against Mycobacterium tuberculosis H37Rv after 7 to 14 days in presence of GAST medium by two fold serial dilution method; format: functional
Procedure, shortened: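 MIC in GAST (glycerol/alanine/salts/Tween 80 defined medium), strain H37Rv; screening hits tested as duplicate 12-point MIC determinations with MgCl2 at 0.06, 6 or 60 mM.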

**Q.** How did the pIC50 (HepG2 [1]) turn out when Cn1c(Cc2ccccc2C(F)(F)F)nc(C(=O)Nc2ccccc2)c(O)c1=O was run?
**A.** < 4.00

**Q.** And the pIC50 (HepG2 [2])?
**A.** < 4.00

**Q.** What does the source list for Cn1c(Cc2ccccc2C(F)(F)F)nc(C(=O)NCC2CCCCC2)c(O)c1=O?
**A.** pIC50 (HepG2 [1]): < 4.00; pIC50 (HepG2 [2]): < 4.00

**Q.** What does the source list for Cn1c(Cc2ccccc2C(F)(F)F)nc(C(=O)NCc2ccccc2)c(O)c1=O?
**A.** Activity [3]: Dose-dependent effect; pIC50 (HepG2 [1]): < 4.00; Activity [4]: inactive; pIC50 (HepG2 [2]): < 4.00; Activity [5]: inactive; MIC [6]: 3.13 µM (≈ 1.31 µg/mL); MIC [7]: 0.4 to 0.59 µM

**Q.** What does the source list for Cn1c(Cc2ccccc2C(F)(F)F)nc(C(=O)NCc2ccccc2F)c(O)c1=O?
**A.** pIC50 (HepG2 [1]): < 4.00; pIC50 (HepG2 [2]): < 4.00

**Q.** How did the pIC50 (HepG2 [1]) turn out when Cn1c(Cc2ccccc2C(F)(F)F)nc(C(=O)CCc2ccccc2)c(O)c1=O was run?
**A.** < 4.00

**Q.** What about the pIC50 (HepG2 [2]) of the same compound?
**A.** < 4.00

**Q.** Which results are given for Cn1c(Cc2ccccc2C(F)(F)F)nc(C(=O)NCc2cccnc2)c(O)c1=O?
**A.** pIC50 (HepG2 [1]): < 4.00; pIC50 (HepG2 [2]): < 4.00

**Q.** With O=C(NCc1ccccc1)c1nc(Cc2ccccc2C(F)(F)F)[nH]c(=O)c1O as the compound, how does the pIC50 (HepG2 [1]) read?
**A.** < 4.00

**Q.** And the pIC50 (HepG2 [2])?
**A.** < 4.00

**Q.** CCn1c(Cc2ccccc2C(F)(F)F)nc(C(=O)NCc2ccccc2)c(O)c1=O was tested. Which pIC50 (HepG2 [1]) did it give?
**A.** < 4.00

**Q.** What about the pIC50 (HepG2 [2]) of the same compound?
**A.** < 4.00

**Q.** Which results are given for COc1c(C(=O)NCc2ccccc2)nc(Cc2ccccc2C(F)(F)F)n(C)c1=O?
**A.** pIC50 (HepG2 [1]): < 4.00; pIC50 (HepG2 [2]): < 4.00

**Q.** CC(c1ccccc1C(F)(F)F)c1nc(C(=O)NCc2ccccc2)c(O)c(=O)n1C (configuration not stated) was tested. Which pIC50 (HepG2 [1]) did it give?
**A.** < 4.00

**Q.** And the pIC50 (HepG2 [2])?
**A.** < 4.00

**Q.** With CC(NC(=O)c1nc(Cc2ccccc2C(F)(F)F)n(C)c(=O)c1O)c1ccccc1 (configuration not stated) as the compound, how does the pIC50 (HepG2 [1]) read?
**A.** < 4.00

**Q.** What about the pIC50 (HepG2 [2]) of the same compound?
**A.** < 4.00

**Q.** With Cn1c(Cc2ccccc2C(F)(F)F)nc(C(=O)NCc2ccc3c(c2)OCO3)c(O)c1=O as the compound, how does the pIC50 (HepG2 [1]) read?
**A.** < 4.00

**Q.** What about the pIC50 (HepG2 [2]) of the same compound?
**A.** < 4.00

**Q.** How did the pIC50 (HepG2 [1]) turn out when Cn1c(Cc2ccccc2)nc(C(=O)NCc2ccccc2)c(O)c1=O was run?
**A.** < 4.00

**Q.** And the pIC50 (HepG2 [2])?
**A.** < 4.00

**Q.** How did the pIC50 (HepG2 [1]) turn out when CN(Cc1ccccc1)C(=O)c1nc(Cc2ccccc2C(F)(F)F)n(C)c(=O)c1O was run?
**A.** < 4.00

**Q.** And the pIC50 (HepG2 [2])?
**A.** < 4.00

**Q.** Cn1c(Cc2ccccc2C(F)(F)F)nc(C(=O)NCc2ccccn2)c(O)c1=O was tested. Which pIC50 (HepG2 [1]) did it give?
**A.** < 4.00

**Q.** And the pIC50 (HepG2 [2])?
**A.** < 4.00

**Q.** What does the source list for Cn1c(Cc2ccccc2C(F)(F)F)nc(C(=O)NCc2ccc(F)cc2)c(O)c1=O?
**A.** pIC50 (HepG2 [1]): < 4.00; pIC50 (HepG2 [2]): < 4.00
